MPTP block = blocks calcium-induced mitochondrial swelling; inhibition, % at 10 µM; isolated mouse mitochondria, Ca2+ swelling absorbance, 30 min; actives 1.4% (n = 360,000);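 active = inhibition of 50% or more, scaled per plate between neutral and stimulator controls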;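 also: 0% = DMSO wells given calcium and 100% = 1 mM EGTA wells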
Redox H2O2 prof = compounds producing H2O2 with reducing agent – biochemical, NIH compound library profiling, artefact control for MLSCN library redox annotation, primary screen; DTT-dependent redox cycling H2O2, phenol red/HRP absorbance; 100% = 100 µM peroxide control, 0% = buffer; actives 0.03% (n = 200,000); activation, % at 10 µM;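 active = activation of at least 50% relative to the plate's high and low controls in the primary single-dose screen; inactive = activation below 50%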;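 also: compound incubated with DTT at 0.8 mM final as the reducing agent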
L major viab = reduces viability of Leishmania major promastigotes | resazurin fluorescence viability | inhibition, % at 10 µM | actives 9% (n = 200,000) | AID 1063; in the data active = inhibition above about 50%;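 also: promastigotes grown with compound for 44 hours at 28 °C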
T cruzi repl = blocks replication of Trypanosoma cruzi | inhibition, % (concentration not given with the values) | T. cruzi beta-gal in NIH3T3, luminescence, 90 h | actives 1.4% (n = 300,000);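 active = mean inhibition across valid replicates above about 55%, limit read from the data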;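 also: signal also drops with host cell toxicity which is not excluded here; 0% = plate median of DMSO wells and 100% = zero luminescence signal; higher percent means less beta-gal luminescence so fewer parasites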
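Incubation – ≥90 h infection period, 3 h prior cell attachment · System – NIH/3T3 fibroblasts plus reporter T. cruzi · Doses – compound pinned at 50 nL/well, DMSO · Read-out basis – percent inhibition of parasite-derived β-gal signal · Signal – luminescent β-galactosidase signal after 60 min lysis · Also added – 5000 T. cruzi trypomastigotes/well · Medium – Low-serum DMEM with 2% FBS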
Lipid droplet = modulators of hepatic lipid droplet formation. inhibition, % at 6.5 µM. AML12 mouse hepatocytes, oleate lipid droplets, BODIPY imaging. actives 0.4% (n = 240,000). AID 1656;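 active = lipid droplet intensity inhibited by at least 50%, with more than 500 cells counted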
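Assay system: AML12 mouse liver cells | Compound: 6.5 µM single-point dosing | Schedule: Overnight exposure | Technique: Fluorescence imaging, 20x objective, two fields per well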
Hep lipid conf = hepatic lipid droplet formation inhibition, confirmed | inhibition, % at 5.2 µM | shares compounds with Lipid droplet | actives 65% (n = 870) | AML12 mouse hepatocytes, BODIPY lipid droplet imaging; droplets induced with 100 µM oleic acid;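 active = inhibition of lipid droplet metric at least 50%, with more than 300 cells in each of four replicates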;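 also: plate controls were DMSO with oleic acid for no effect and 5 µM Triacsin-C for full effect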
AML12 cytotox = toxic to AML12 mouse hepatocytes in counter-screen; DAPI nuclear morphology cytotoxicity imaging; stronger effect = higher value; cells fed 100 µM oleate overnight; shares compounds with Lipid droplet; actives 3% (n = 870); z-score at 5 µM; in the data active = z-score above about 6.3;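 also: compound exposure lasted overnight at 37 °C before fixation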
AML12 tox ATP = confirmation of cytotoxicity in AML12 mouse hepatocytes | shares compounds with Lipid droplet | AML12 mouse hepatocyte viability, ATP luminescence; cells loaded with 100 µM oleic acid | cytotoxicity, % at 50 µM | 530 tested, under 10 active | AID 463219;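 active = cytotoxicity above 50% in each of four replicates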;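 also: compound exposure lasted overnight at 37 °C before the ATP read; 0% = DMSO-treated cells and 100% = wells with no cells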
Active calls of the source: *; nt = no result given. This is one part of a sample in which hits are shown more often than they occur.

SMILES	MPTP block	Redox H2O2 prof	L major viab	T cruzi repl	Lipid droplet	Hep lipid conf	AML12 cytotox	AML12 tox ATP
Nc1c(C(=O)O)sc2nc(-c3ccccc3)c3c(c12)CCCC3	1.8	0.8	-2.3	0.3	-0.9	nt	nt	nt
Cc1cc2c(cc1S(=O)(=O)Nc1cccc(C)c1C)n(C)c(=O)c(=O)n2C	0.1	nt	nt	-6.6	54.1*	66.0	-0.537	nt
CCCCOc1ccc(NC(=O)Cn2c(=O)ccc3c(C)cc(C)nc32)cc1	-0.2	-1.4	2.6	16.0	66.3*	91.3*	-0.133	10.1
COc1ccc(OC)c(/C=C(\C)C(=O)c2c(C)cc(C)[nH]c2=O)c1	1.6	nt	nt	-2.3	nt	nt	nt	nt
O=C(NNc1cccc(Cl)n1)Nc1ccc(Cl)cc1	6.2	18.9	2.1	0.4	nt	nt	nt	nt
CCOc1ccc(CCNC(=O)CN2C(=O)NC3(CCCC3)C2=O)cc1OCC	-0.7	nt	nt	0.3	83.4*	109.0*	0.32	11.2
CCOc1ccc(C(=O)NCCNC(=O)c2ccc(OCC)cc2)cc1	-0.3	nt	nt	-8.3	85.7*	96.0*	-0.411	18.4
COc1ccccc1/C=N\Nc1ccccc1[N+](=O)[O-]	0.3	nt	nt	3.6	165.0*	62.7*	0.72	nt
COC(C[C@@H](O)C[C@@H](O)COCc1ccccc1)OC	0.9	nt	nt	-7.5	113.0*	1.1	0.343	nt
CCc1ccc(S(=O)(=O)n2c(C)nc3ccccc32)cc1	0.9	nt	nt	-5.1	8.8	nt	nt	nt
O=S(=O)(c1ccccc1)N1N=C(c2cccs2)CC1c1cccc(O)c1 (stereo unspecified)	0.0	nt	nt	-2.9	-8.4	nt	nt	nt
CC1(OC(=O)CCc2ccccc2)C(=O)C=C2C=C(c3ccc(C#N)cc3)N(CCc3c[nH]c4ccccc34)C=C2C1=O (stereo unspecified)	-1.5	nt	nt	10.0	59.7*	44.2	0.537	nt
Cc1cc2c(cc1S(=O)(=O)Nc1c(C)cccc1C)n(C)c(=O)c(=O)n2C	-0.1	nt	nt	-0.4	71.2*	92.4*	-0.124	7.9
C=CCOc1ccccc1CN1CCCCCC1	-1.5	nt	nt	-8.0	-1.9	nt	nt	nt
CCOC(=O)C1CCN(C(=O)C2(NC(=O)Nc3ccccc3Cl)CCCCC2)CC1	0.2	-3.8	10.1	-22.7	72.9*	101.3*	0.0943	11.3
Cc1cc(NC(=O)c2sccc2C)n(-c2nc3ccccc3[nH]2)n1	1.6	-0.7	31.3	39.0	59.5*	83.5*	0.0168	-11.6
CC(C)CSc1nnc2c(n1)[nH]c1ccccc12	-1.2	0.0	6.2	1.1	nt	nt	nt	nt
CCOc1cccc(OCCCOc2ccccc2)c1	-2.2	0.2	-3.7	6.6	11.4	nt	nt	nt
CCOC(=O)c1ccc(NC(=S)Nc2ccc(C)cc2)cc1	8.7	0.3	-7.1	-18.1	0.9	nt	nt	nt
Cc1cc(=O)oc2cc(OCC(=O)NC3CCN(Cc4ccccc4)CC3)c(Cl)cc12	-0.7	nt	nt	47.7	62.9*	13.2	-1.24	nt
O=C(/C=C/c1ccc(S(=O)(=O)N2CCOCC2)cc1)NC(CO)C(O)c1ccc([N+](=O)[O-])cc1 (stereo unspecified)	-0.3	nt	nt	nt	nt	nt	nt	nt
COc1cc(/C=N/NC(=O)c2ccccn2)cc2c1OCO2	2.1	-0.4	-5.0	-1.8	-1.7	nt	nt	nt
CCCCn1nnnc1C(c1cc2ccccc2o1)N1CCN(c2c(C)cccc2C)CC1 (stereo unspecified)	3.1	nt	nt	nt	nt	nt	nt	nt
COc1ccc(C(=O)NCCNC(=O)c2ccc(C)nc2)cc1	0.2	nt	nt	-3.2	26.7	nt	nt	nt
O=C(Nc1cccc(Br)c1)c1cccc(OC(=S)N2CCOCC2)c1	0.8	nt	nt	20.2	59.4*	95.2*	0.946	18.7
CCc1ccc(NS(=O)(=O)c2cc3c(cc2C)n(C)c(=O)c(=O)n3C)cc1	-0.1	nt	nt	13.0	50.7*	92.5*	-0.7	5.5
Cc1nc(NC(=O)COC(=O)c2cccs2)c(Cl)cc1Cl	-0.6	nt	nt	nt	nt	nt	nt	nt
OC(c1cc(C(F)(F)F)nc2c(Cl)cc(Cl)cc12)C1CCCCN1 (stereo unspecified)	1.7	nt	nt	38.3	2.6	nt	nt	nt

High-throughput results as filed in PubChem.
